In ChEMBL document CHEMBL4354800, “Amphiphilic nebramine-based hybrids Rescue legacy antibiotics from intrinsic resistance in multidrug-resistant Gram-negative bacilli” (Eur J Med Chem, 2019):

Key:
Pseudomonas aeruginosa [1] = assay: Synergistic antibacterial activity against MDR/XDR Pseudomonas aeruginosa isolate PA260-97103 harboring GyrA T83I mutant assessed as fractional inhibitory concentration index in presence of rifampicin incubated for 18 hrs by broth microdilution method; format: functional
Method in brief: (§1)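 Checkerboard synergy assay. Antibiotic and adjuvant in twofold dilutions in Mueller-Hinton broth. Inoculum 5 × 10^5 CFU/mL from a 0.5 McFarland suspension, 18 h at 37 °C, MIC read by turbidity and confirmed at 590 nm. FIC = MIC in combination / MIC alone for each agent, FICI = sum. Interpreted as ≤0.5 synergy, 0.5–4 no interaction, >4 antagonism.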

Pseudomonas aeruginosa [2] = assay: Synergistic antibacterial activity against MDR/XDR Pseudomonas aeruginosa isolate 101885 harboring T83I mutant assessed as fractional inhibitory concentration index in presence of rifampicin incubated for 18 hrs by broth microdilution method; format: functional; method in brief: as §1
Pseudomonas aeruginosa [3] = assay: Synergistic antibacterial activity against MDR/XDR Pseudomonas aeruginosa isolate 91433 devoid of GyrA T83I mutant assessed as fractional inhibitory concentration index in presence of moxifloxacin incubated for 18 hrs by broth microdilution method; format: functional; method in brief: as §1
Klebsiella pneumoniae [4] = assay: Synergistic antibacterial activity against Klebsiella pneumoniae 116381 assessed as fractional inhibitory concentration index in presence of rifampicin incubated for 18 hrs by broth dilution method; format: functional
Method in brief: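 Checkerboard titration of the adjuvant against the antibiotic, run under the CLSI microdilution conditions (MHB, 5 × 10^5 CFU/mL, 18 h, 37 °C). Each agent's FIC is its MIC in combination divided by its MIC alone; FICI is the sum of the two FICs. FICI ≤0.5 was read as synergy, >0.5–4.0 as no interaction, and >4.0 as antagonism.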

Pseudomonas aeruginosa [5] = assay: Antimicrobial activity against MDR/XDR Pseudomonas aeruginosa isolate 101243 devoid of GyrA Thr83Ile mutant incubated for 18 hrs by broth microdilution method; format: functional; conditions: isolate 101243, 18 h
Method in brief: (§2)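 Broth microdilution per CLSI: overnight cultures set to 0.5 McFarland in saline, diluted 1:50 in Mueller-Hinton broth to a final 5 × 10^5 CFU/mL, added to 2-fold serial dilutions, incubated 18 h at 37 °C; MIC is the lowest concentration without visible turbidity, confirmed at 590 nm.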

Pseudomonas aeruginosa [6] = assay: Synergistic antibacterial activity against MDR/XDR Pseudomonas aeruginosa isolate 91433 devoid of GyrA T83I mutant assessed as fractional inhibitory concentration index in presence of minocycline incubated for 18 hrs by broth microdilution method; format: functional; method in brief: as §1
Pseudomonas aeruginosa [7] = assay: Synergistic antibacterial activity against MDR/XDR Pseudomonas aeruginosa isolate 100036 harboring GyrA T83I mutant assessed as fractional inhibitory concentration index in presence of moxifloxacin incubated for 18 hrs by broth microdilution method; format: functional; method in brief: as §1
Klebsiella pneumoniae [8] = assay: Potentiation of minocycline-induced antibacterial activity against Klebsiella pneumoniae 116381 assessed as fold reduction in minocycline MIC at 7.5 uM incubated for 18 hrs by broth dilution method; format: functional
Method in brief: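 Antibiotic MIC determined by CLSI broth microdilution (MHB, 5 × 10^5 CFU/mL, 18 h, 37 °C), once alone and once with a fixed concentration of the adjuvant. Potentiation is the ratio of the antibiotic MIC alone to its MIC in the presence of the adjuvant.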

HEK293 = assay: Cytotoxicity against HEK293 cells at 50 uM incubated for 48 hrs by PrestoBlue dye based fluorescence assay; format: cell-based; conditions: human, hek293, 48 h
Pseudomonas aeruginosa [9] = assay: Antimicrobial activity against MDR/XDR Pseudomonas aeruginosa isolate 91433 devoid of GyrA Thr83Ile mutant incubated for 18 hrs by broth microdilution method; format: functional; conditions: isolate 91433, 18 h; method in brief: as §2
Pseudomonas aeruginosa [10] = assay: Synergistic antibacterial activity against MDR/XDR Pseudomonas aeruginosa isolate PA262-101856 harboring GyrA T83I mutant assessed as fractional inhibitory concentration index in presence of minocycline incubated for 18 hrs by broth microdilution method; format: functional; method in brief: as §1
Enterobacter cloacae = assay: Antimicrobial activity against Enterobacter cloacae 117029 incubated for 18 hrs by broth dilution method; format: functional; conditions: Enterobacter cloacae, 117029, 18 h
Method in brief: (§3)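 CLSI broth microdilution. Overnight cultures were adjusted to 0.5 McFarland in saline, diluted 1:50 in Mueller-Hinton broth, and inoculated at a final 5 × 10^5 CFU/mL. Compounds were tested as 2-fold serial dilutions and incubated 18 h at 37 °C. MIC was the lowest concentration with no visible turbidity, confirmed by absorbance at 590 nm.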

Pseudomonas aeruginosa [11] = assay: Synergistic antibacterial activity against MDR/XDR Pseudomonas aeruginosa isolate PA262-101856 harboring GyrA T83I mutant assessed as fractional inhibitory concentration index in presence of moxifloxacin incubated for 18 hrs by broth microdilution method; format: functional; method in brief: as §1
Pseudomonas aeruginosa [12] = assay: Synergistic antibacterial activity against MDR/XDR Pseudomonas aeruginosa isolate 101243 devoid of GyrA T83I mutant assessed as fractional inhibitory concentration index in presence of minocycline incubated for 18 hrs by broth microdilution method; format: functional; method in brief: as §1
Pseudomonas aeruginosa [13] = assay: Synergistic antibacterial activity against MDR/XDR Pseudomonas aeruginosa isolate 101885 harboring GyrA T83I mutant assessed as fractional inhibitory concentration index in presence of moxifloxacin incubated for 18 hrs by broth microdilution method; format: functional; method in brief: as §1
Pseudomonas aeruginosa [14] = assay: Synergistic antibacterial activity against MDR/XDR Pseudomonas aeruginosa isolate 101243 devoid of GyrA T83I mutant assessed as fractional inhibitory concentration index in presence of rifampicin incubated for 18 hrs by broth microdilution method; format: functional; method in brief: as §1
Pseudomonas aeruginosa [15] = assay: Antimicrobial activity against MDR/XDR Pseudomonas aeruginosa isolate 101885 harboring GyrA Thr83Ile mutant incubated for 18 hrs by broth microdilution method; format: functional; conditions: isolate 101885, 18 h; method in brief: as §2
Pseudomonas aeruginosa [16] = assay: Antimicrobial activity against MDR/XDR Pseudomonas aeruginosa isolate PA262-101856 harboring GyrA Thr83Ile mutant incubated for 18 hrs by broth microdilution method; format: functional; conditions: isolate PA262-101856, 18 h; method in brief: as §2
Pseudomonas aeruginosa [17] = assay: Synergistic antibacterial activity against MDR/XDR Pseudomonas aeruginosa isolate 91433 devoid of GyrA T83I mutant assessed as fractional inhibitory concentration index in presence of ciprofloxacin incubated for 18 hrs by broth microdilution method; format: functional; method in brief: as §1
Pseudomonas aeruginosa [18] = assay: Synergistic antibacterial activity against MDR/XDR Pseudomonas aeruginosa isolate 100036 harboring GyrA T83I mutant assessed as fractional inhibitory concentration index in presence of minocycline incubated for 18 hrs by broth microdilution method; format: functional; method in brief: as §1
Pseudomonas aeruginosa [19] = assay: Synergistic antibacterial activity against MDR/XDR Pseudomonas aeruginosa isolate PA262-101856 harboring GyrA T83I mutant assessed as fractional inhibitory concentration index in presence of rifampicin incubated for 18 hrs by broth microdilution method; format: functional; method in brief: as §1
Pseudomonas aeruginosa [20] = assay: Synergistic antibacterial activity against MDR/XDR Pseudomonas aeruginosa isolate 91433 devoid of GyrA T83I mutant assessed as fractional inhibitory concentration index in presence of rifampicin incubated for 18 hrs by broth microdilution method; format: functional; method in brief: as §1
Klebsiella pneumoniae [21] = assay: Antimicrobial activity against Klebsiella pneumoniae 116381 incubated for 18 hrs by broth dilution method; format: functional; conditions: Klebsiella pneumoniae, 116381, 18 h; method in brief: as §3
Pseudomonas aeruginosa [22] = assay: Antimicrobial activity against MDR/XDR Pseudomonas aeruginosa isolate PA260-97103 harboring GyrA Thr83Ile mutant incubated for 18 hrs by broth microdilution method; format: functional; conditions: isolate PA260-97103, 18 h; method in brief: as §2
Pseudomonas aeruginosa [23] = assay: Synergistic antibacterial activity against MDR/XDR Pseudomonas aeruginosa isolate PA259-96918 harboring GyrA T83I mutant assessed as fractional inhibitory concentration index in presence of ciprofloxacin incubated for 18 hrs by broth microdilution method; format: functional; method in brief: as §1

## COc1c(N2C[C@@H]3CCCN(CCCCCCCCCCCCO[C@@H]4[C@@H](O)[C@H](N)C[C@H](N)[C@H]4O[C@H]4O[C@H](CN)[C@@H](O)C[C@H]4N)[C@@H]3C2)c(F)cc2c(=O)c(C(=O)O)cn(C3CC3)c12.Cl.Cl.Cl.Cl.Cl
Pseudomonas aeruginosa [1]
  fractional inhibitory concentration index (FICI): 0.06
Pseudomonas aeruginosa [2]
  fractional inhibitory concentration index (FICI): 0.05
Pseudomonas aeruginosa [3]
  fractional inhibitory concentration index (FICI): 0.31
Klebsiella pneumoniae [4]
  fractional inhibitory concentration index (FICI): 0.002 - 0.006
Pseudomonas aeruginosa [5]
  MIC: 64 µg/mL
Pseudomonas aeruginosa [6]
  fractional inhibitory concentration index (FICI): 0.19
Pseudomonas aeruginosa [7]
  fractional inhibitory concentration index (FICI): 0.08
Klebsiella pneumoniae [8]
  fold change (FC): 16
HEK293
  Activity: Non-Toxic
Pseudomonas aeruginosa [9]
  MIC: 32 µg/mL
Pseudomonas aeruginosa [10]
  fractional inhibitory concentration index (FICI): 0.03 - 0.05
Enterobacter cloacae
  MIC: 32 µg/mL
Pseudomonas aeruginosa [11]
  fractional inhibitory concentration index (FICI): 0.13 - 0.16
Pseudomonas aeruginosa [12]
  fractional inhibitory concentration index (FICI): 0.13
Pseudomonas aeruginosa [13]
  fractional inhibitory concentration index (FICI): 0.25
Pseudomonas aeruginosa [14]
  fractional inhibitory concentration index (FICI): 0.13
Pseudomonas aeruginosa [15]
  MIC: 128 µg/mL
Pseudomonas aeruginosa [16]
  MIC: > 256 µg/mL
Pseudomonas aeruginosa [17]
  fractional inhibitory concentration index (FICI): 0.25
Pseudomonas aeruginosa [18]
  fractional inhibitory concentration index (FICI): 0.06
Pseudomonas aeruginosa [19]
  fractional inhibitory concentration index (FICI): 0.008 - 0.02
Pseudomonas aeruginosa [20]
  fractional inhibitory concentration index (FICI): 0.16
Klebsiella pneumoniae [21]
  MIC: > 256 µg/mL
Pseudomonas aeruginosa [22]
  MIC: 32 µg/mL
Pseudomonas aeruginosa [23]
  fractional inhibitory concentration index (FICI): 0.25 - 0.27

## Cl.Cl.Cl.Cl.Cl.NC[C@H]1O[C@H](O[C@H]2[C@H](OCCCCCCCCCCCCN3CCN(c4cc5c(cc4F)c(=O)c(C(=O)O)cn5C4CC4)CC3)[C@@H](O)[C@H](N)C[C@@H]2N)[C@H](N)C[C@@H]1O
Klebsiella pneumoniae [4]
  fractional inhibitory concentration index (FICI): <=0.039
HEK293
  Activity: Non-Toxic
Enterobacter cloacae
  MIC: 32 µg/mL
Klebsiella pneumoniae [21]
  MIC: > 128 µg/mL

## Cl.Cl.Cl.Cl.Cl.Cl.NC[C@H]1O[C@H](O[C@H]2[C@H](OCCCCCCCCCCN3CCN(Cc4cccc5ccccc45)CC3)[C@@H](O)[C@H](N)C[C@@H]2N)[C@H](N)C[C@@H]1O
Pseudomonas aeruginosa [1]
  fractional inhibitory concentration index (FICI): 0.05
Pseudomonas aeruginosa [2]
  fractional inhibitory concentration index (FICI): 0.02
Pseudomonas aeruginosa [3]
  fractional inhibitory concentration index (FICI): 0.25
Pseudomonas aeruginosa [5]
  MIC: 512 µg/mL
Pseudomonas aeruginosa [6]
  fractional inhibitory concentration index (FICI): 0.19
Pseudomonas aeruginosa [7]
  fractional inhibitory concentration index (FICI): 0.063 - 0.07
Pseudomonas aeruginosa [9]
  MIC: 32 µg/mL
Pseudomonas aeruginosa [10]
  fractional inhibitory concentration index (FICI): 0.04
Pseudomonas aeruginosa [11]
  fractional inhibitory concentration index (FICI): 0.09
Pseudomonas aeruginosa [12]
  fractional inhibitory concentration index (FICI): 0.09
Pseudomonas aeruginosa [13]
  fractional inhibitory concentration index (FICI): 0.07
Pseudomonas aeruginosa [14]
  fractional inhibitory concentration index (FICI): 0.05
Pseudomonas aeruginosa [15]
  MIC: 512 µg/mL
Pseudomonas aeruginosa [16]
  MIC: 512 µg/mL
Pseudomonas aeruginosa [17]
  fractional inhibitory concentration index (FICI): 0.38
Pseudomonas aeruginosa [18]
  fractional inhibitory concentration index (FICI): 0.031 - 0.033
Pseudomonas aeruginosa [19]
  fractional inhibitory concentration index (FICI): 0.02
Pseudomonas aeruginosa [20]
  fractional inhibitory concentration index (FICI): 0.5
Pseudomonas aeruginosa [22]
  MIC: 32 µg/mL
Pseudomonas aeruginosa [23]
  fractional inhibitory concentration index (FICI): 0.063 - 0.078
